In paper PMC6681659 (Bioorganic & medicinal chemistry letters, 2018):

Key:
Kif15-N700 [1] = target: T1, Kif15-N700 (Homo sapiens, UniProt Q9NS87); test: MT gliding assay with Kif15-N700; assay type: biochemical; details: for effect on Kif15-driven MT gliding at a single concentration: GW108X 10 μM for 1 minute, Kif15-IN-1 1.72 μM; for reversibility of Kif15 inhibition in MT gliding assay: wash out experiment; for Kif15 MT gliding inhibition (SAR, in words): 750 nM
T1 sequence (Q9NS87 1-700 limits assumed): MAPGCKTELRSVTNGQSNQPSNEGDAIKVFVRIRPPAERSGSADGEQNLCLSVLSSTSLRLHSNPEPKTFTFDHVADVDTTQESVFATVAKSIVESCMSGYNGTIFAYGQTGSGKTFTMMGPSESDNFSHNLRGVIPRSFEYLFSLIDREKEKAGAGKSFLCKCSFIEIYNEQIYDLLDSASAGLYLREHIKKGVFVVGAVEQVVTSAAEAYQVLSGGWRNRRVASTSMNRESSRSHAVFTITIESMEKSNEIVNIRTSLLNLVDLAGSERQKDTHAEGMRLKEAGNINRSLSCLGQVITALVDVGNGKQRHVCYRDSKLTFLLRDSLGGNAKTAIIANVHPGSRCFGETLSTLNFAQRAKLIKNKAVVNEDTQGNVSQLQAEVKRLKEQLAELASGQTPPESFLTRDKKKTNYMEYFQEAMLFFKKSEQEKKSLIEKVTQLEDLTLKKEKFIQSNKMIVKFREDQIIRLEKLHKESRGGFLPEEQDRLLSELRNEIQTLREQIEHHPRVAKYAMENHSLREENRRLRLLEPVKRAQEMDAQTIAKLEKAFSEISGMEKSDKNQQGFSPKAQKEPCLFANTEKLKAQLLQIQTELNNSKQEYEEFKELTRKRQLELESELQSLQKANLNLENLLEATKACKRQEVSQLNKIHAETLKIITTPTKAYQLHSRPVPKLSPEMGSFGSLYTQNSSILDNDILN
How it was run: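 Motility assay in which Kif15-N700 glides fluorescent MTs, scored by gliding velocity. The SAR screen used 750 nM test compound in triplicate (some in duplicate), with n ≥ 30 measurements per replicate. Concentration-response series ran 10 to 0.2 μM (12 concentrations) or 30 to 0.1 μM (5 concentrations). For reversibility, gliding was started in DMSO, then 10 μM compound was added for 1 minute, followed by a double wash-out.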

TP53−/− RPE-1 cells = test: Spindle morphology; assay type: cell-based; details: 25 μM
How it was run: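 TP53−/− RPE-1 cells were exposed to 25 μM test compound or DMSO for 24 h and stained for tubulin, Kif15 and DNA. Pre-anaphase microtubule arrays were scored for bipolarity, in triplicate with at least 100 cells per replicate; spindle lengths were compared with DMSO-treated cells.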

KIRC-1 cells = test: Spindle monopolarity in K5I-resistant KIRC-1 cells; assay type: cell-based
Kif15-N700 [2] = target: T1, Kif15-N700; test: MT-stimulated ATPase activity of Kif15-N700 at varying ATP or MT concentrations; assay type: biochemical; details: for mode of inhibition with respect to ATP: Lineweaver-Burk analysis
RPE-1 cells = details: cited from earlier work
Kif15 = target: T2, Kif15 (Homo sapiens, UniProt Q9NS87); test: Kif15 localization and protein level in RPE-1 cells; assay type: cell-based; details: 25 μM
T2 sequence (Q9NS87 1-1388): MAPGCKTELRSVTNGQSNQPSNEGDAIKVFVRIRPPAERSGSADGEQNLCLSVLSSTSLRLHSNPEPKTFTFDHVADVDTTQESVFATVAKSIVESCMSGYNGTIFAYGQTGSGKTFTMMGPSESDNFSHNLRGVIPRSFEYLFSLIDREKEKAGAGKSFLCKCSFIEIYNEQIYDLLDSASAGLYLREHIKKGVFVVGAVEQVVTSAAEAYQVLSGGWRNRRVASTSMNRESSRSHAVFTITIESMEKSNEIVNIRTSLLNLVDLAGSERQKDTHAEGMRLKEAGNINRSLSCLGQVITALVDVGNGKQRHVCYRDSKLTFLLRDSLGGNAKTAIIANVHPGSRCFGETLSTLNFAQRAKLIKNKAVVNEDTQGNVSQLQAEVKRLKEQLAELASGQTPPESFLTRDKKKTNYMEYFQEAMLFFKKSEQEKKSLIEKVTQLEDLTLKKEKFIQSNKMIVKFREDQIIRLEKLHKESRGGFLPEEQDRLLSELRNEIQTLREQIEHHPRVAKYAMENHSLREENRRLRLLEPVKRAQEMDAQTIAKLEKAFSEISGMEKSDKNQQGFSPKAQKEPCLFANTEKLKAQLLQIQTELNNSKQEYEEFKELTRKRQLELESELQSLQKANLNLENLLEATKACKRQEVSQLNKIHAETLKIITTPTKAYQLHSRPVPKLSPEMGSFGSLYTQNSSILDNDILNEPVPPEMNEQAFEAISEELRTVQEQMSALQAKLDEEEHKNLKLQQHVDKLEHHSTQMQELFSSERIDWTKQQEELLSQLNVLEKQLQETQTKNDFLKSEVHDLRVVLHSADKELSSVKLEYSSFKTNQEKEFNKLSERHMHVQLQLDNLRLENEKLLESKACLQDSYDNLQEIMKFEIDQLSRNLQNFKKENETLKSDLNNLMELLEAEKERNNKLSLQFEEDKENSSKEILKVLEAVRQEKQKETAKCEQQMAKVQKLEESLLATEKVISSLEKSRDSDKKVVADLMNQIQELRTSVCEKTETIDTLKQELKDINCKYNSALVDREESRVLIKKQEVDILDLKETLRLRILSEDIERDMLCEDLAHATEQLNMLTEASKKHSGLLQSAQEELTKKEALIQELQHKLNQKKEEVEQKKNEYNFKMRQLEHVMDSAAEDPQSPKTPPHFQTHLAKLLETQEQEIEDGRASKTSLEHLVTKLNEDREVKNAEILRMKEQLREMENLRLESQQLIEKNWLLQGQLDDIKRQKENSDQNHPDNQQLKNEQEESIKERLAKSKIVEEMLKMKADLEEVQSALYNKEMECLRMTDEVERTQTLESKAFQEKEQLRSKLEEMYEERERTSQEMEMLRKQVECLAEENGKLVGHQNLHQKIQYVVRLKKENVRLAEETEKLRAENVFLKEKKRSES
How it was run: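 TP53−/− RPE-1 cells were exposed to the test compound at 25 μM or to DMSO for 24 h, then immunostained for Kif15, tubulin and DNA. Imaging used max-intensity z-projections or single optical sections. Spindle-bound Kif15 was quantified on metaphase MTs as the ratio of Kif15 to tubulin fluorescence intensity. 25–30 cells were analysed, pooled from triplicate experiments.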

[3] = ATP varied, high MT concentration

O=C1Nc2ccc(C(=O)c3ccco3)cc2/C1=C/c1cc(Cl)c(O)c(Cl)c1 [GW108X]
effect on Kif15-driven MT gliding at a single concentration (Kif15-N700 [1]): eliminate MT gliding | reversibility of Kif15 inhibition in MT gliding assay (Kif15-N700 [1]): reversible | spindle length (effect in words) (TP53−/− RPE-1 cells): unaffected | dose dependence of block of spindle assembly (KIRC-1 cells): dose-dependent | change in KM^ATP (Kif15-N700 [2]; [3]): no change | change in Vmax (Kif15-N700 [2]; [3]): decrease | mode of inhibition with respect to ATP (Kif15-N700 [2]): not competing with ATP binding | change in KM^MT (Kif15-N700 [2]; MT varied, saturating ATP): increase

COc1c(Br)cc(/C=C2\C(=O)Nc3ccc(C(=O)c4ccco4)cc32)cc1Br [Compound 10]
Kif15 MT gliding inhibition (SAR, in words) (Kif15-N700 [1]): abolished activity

O=C1Nc2ccc(C(=O)c3ccco3)cc2/C1=C/c1cc(Br)cc(Br)c1 [Compound 8]
Kif15 MT gliding inhibition (SAR, in words) (Kif15-N700 [1]): abolished activity

O=C1Nc2ccc(C(=O)c3ccco3)cc2/C1=C/c1cc(F)c(O)c(Br)c1 [Compound 6]
Kif15 MT gliding inhibition (SAR, in words) (Kif15-N700 [1]): intermediary inhibition

Cc1cc(/C=C2\C(=O)Nc3ccc(C(=O)c4ccco4)cc32)cc(C)c1O [Compound 9]
Kif15 MT gliding inhibition (SAR, in words) (Kif15-N700 [1]): reduced in activity

BRD9876
effect on spindle integrity (RPE-1 cells): does not cause spindle collapse

O=C1Nc2ccc(C(=O)c3ccco3)cc2/C1=C/c1cc(Cl)c(O)c(Br)c1 [Compound 7]
Kif15 MT gliding inhibition (SAR, in words) (Kif15-N700 [1]): intermediary inhibition

CCOC(=O)c1sc(NC(=O)[C@H](C(C)C)n2c(=O)[nH]c3ccccc3c2=O)nc1C [Kif15-IN-1, reference compound]
effect on Kif15-driven MT gliding at a single concentration (Kif15-N700 [1]): abolishes Kif15-driven MT gliding | reversibility of Kif15 inhibition in MT gliding assay (Kif15-N700 [1]): reversible | effect on spindle-bound levels of Kif15 (Kif15): did not reduce | change in KM^ATP (Kif15-N700 [2]; [3]): increase | mode of inhibition with respect to ATP (Kif15-N700 [2]): competes with ATP binding

O=C1Nc2ccc(C(=O)c3ccco3)cc2/C1=C/c1cc(I)c(O)c(I)c1 [Compound 5]
Kif15 MT gliding inhibition (SAR, in words) (Kif15-N700 [1]): not as well tolerated
